NPY Y2 blocker: blocks the human neuropeptide Y Y2 receptor. 140,000 compounds, 0.99% hits. AID 793. P49146. inhibition, % at 2.7 µM. NPY-Y2 expressing cells, antagonist mode; in the data active = inhibition above about 17%;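 also: 0% = vehicle with agonist challenge and 100% = reference antagonist with challenge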
Target sequence (P49146 whole entry, looked up): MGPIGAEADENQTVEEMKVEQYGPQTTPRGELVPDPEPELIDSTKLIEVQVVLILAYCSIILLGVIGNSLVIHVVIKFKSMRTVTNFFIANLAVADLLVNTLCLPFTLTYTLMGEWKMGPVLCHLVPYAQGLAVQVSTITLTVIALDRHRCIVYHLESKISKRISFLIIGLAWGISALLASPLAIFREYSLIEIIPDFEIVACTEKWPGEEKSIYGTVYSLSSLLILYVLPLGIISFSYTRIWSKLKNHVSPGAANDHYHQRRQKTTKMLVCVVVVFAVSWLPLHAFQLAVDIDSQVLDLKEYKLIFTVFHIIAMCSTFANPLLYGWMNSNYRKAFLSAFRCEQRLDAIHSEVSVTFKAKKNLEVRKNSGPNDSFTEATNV
NPY2 pot ag: potentiators or agonists of human neuropeptide Y receptor Y2. cells expressing NPY-Y2, potentiator/agonist read-out. activation, % at 3.6 µM. 220,000 compounds, 0.45% hits; in the data active = activation above about 27%;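 also: cells stimulated with NPY near EC25 plus isoproterenol at EC100; 0% = vehicle plus submaximal agonist and 100% = vehicle plus saturating agonist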
Cl transport mod: modulators of human KCC2 chloride dependent transport; 190,000 compounds, 2.2% hits; B-score of Tl+ flux slope (higher = more flux/activation; lower = inhibition) at 10 µM; KCC2 cells, thallium flux FluoZin-2 fluorescence; Q9H2X9;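 active = thallium flux slope and its plate-corrected score both differing from the plate sample mean at a set confidence after two filtering rounds, in either direction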;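 also: slope of fluorescence scaled to starting intensity during 10 to 20 s after thallium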
Furin inhibitor: blocks human furin protease activity; P09958; purified furin, fluorogenic substrate cleavage; inhibition, % at 20 µM or 30 µM; 220,000 compounds, 0.061% hits; in the data active = inhibition above about 25%
NPY1 pot ag: human NPY-Y1 potentiation or agonism, primary screen. AID 1304. NPY-Y1 expressing cells, potentiator/agonist activation. activation, % at 3.6 µM. 220,000 compounds, 0.37% hits; in the data active = activation above about 33%, passing the limit was not always enough;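 also: cells stimulated with NPY at EC10 then isoproterenol at EC100; 0% = low agonist plus stimulus and 100% = saturating agonist plus stimulus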
Target sequence (P25929 whole entry, looked up): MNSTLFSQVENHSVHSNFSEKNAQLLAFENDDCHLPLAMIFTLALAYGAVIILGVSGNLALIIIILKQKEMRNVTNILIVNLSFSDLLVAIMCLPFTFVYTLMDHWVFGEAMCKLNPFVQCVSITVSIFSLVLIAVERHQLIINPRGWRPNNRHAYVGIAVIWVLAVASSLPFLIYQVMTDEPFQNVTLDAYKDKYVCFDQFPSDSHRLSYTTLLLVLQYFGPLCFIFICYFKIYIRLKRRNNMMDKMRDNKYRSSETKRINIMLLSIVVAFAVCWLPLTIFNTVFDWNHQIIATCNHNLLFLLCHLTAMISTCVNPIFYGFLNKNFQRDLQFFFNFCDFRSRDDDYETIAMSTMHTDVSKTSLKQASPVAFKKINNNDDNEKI
NPY-Y1 antag: antagonists of human neuropeptide Y receptor Y1; inhibition, % at 3.6 µM; 200,000 compounds, 1% hits; P25929; HEK293-CNG Y1 cells, membrane potential fluorescence; NPY at EC95, then isoproterenol;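 active = inhibition above the campaign mean inhibition of all tested compounds plus 3 SD, cut at about 20% in these data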;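 also: 0% = DMSO wells given NPY plus isoproterenol and 100% = isoproterenol alone without NPY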
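Material: Y1- and CNG-channel-expressing HEK293 cells / Probe or stimulus: NPY 25 nM then isoproterenol 1 µM plus Ro 20-1724 25 µM / Doses: 3.6 µM single dose, DMSO 0.4% / Schedule: compound incubation 1 h at room temperature, readout 45 min post-stimulation / Signal: membrane potential fluorescence / Benchmarks: isoproterenol-only wells as full block versus NPY-plus-isoproterenol wells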
KCC2 secondary: KCC2 (human) modulation, secondary assay | shares compounds with Cl transport mod | AID 1713 | 3,700 compounds, 15% hits | HEK293-KCC2, thallium flux, FluoZin2 fluorescence; hits give high values | normalised thallium flux (F/F0 slope) at 10 µM;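 active = thallium flux slope above the same plate's solvent-only control mean plus 3 SD; inconclusive = the two replicate wells disagree; inactive = no significant difference from solvent-only control wells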
KCC2 bumet counter: bumetanide-insensitive thallium flux in KCC2 cells with ouabain, counter-screen. shares compounds with Cl transport mod. HEK293-KCC2 + bumetanide/ouabain, thallium flux FluoZin2; hits give high values. AID 1714. 3,700 compounds, 49% hits. normalized thallium flux at 10 µM;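 active = thallium entry rate above the same plate's blocked-transporter control wells by more than 3 SD; inconclusive = the two repeat wells disagree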;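 also: raw slope of fluorescence over initial fluorescence between 10 and 20 s after thallium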
KCC2 secondary2: KCC2 (human) modulation, second secondary assay; normalized thallium flux at 10 µM; 3,700 compounds, 23% hits; shares compounds with Cl transport mod; HEK293-KCC2, thallium flux FluoZin2 fluorescence; actives lie on both sides; F/F0 rise rate, 10–20 s post-thallium;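 active = thallium flux slope more than 3 SD above or below the plate's solvent-only control mean, mostly below; inconclusive = the two repeat wells disagreed; inactive = no significant shift from solvent-only controls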;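 also: raw slope with 0.1% DMSO as baseline and bumetanide as block control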
HEK293 Tl flux: acts in parental HEK cells, KCC2 counter-screen | shares compounds with Cl transport mod | HEK293 parental cells, thallium flux FluoZin2, ouabain; baseline-ratio fluorescence slope, 10–20 s after thallium | thallium flux rate (normalised fluorescence) at 10 µM | 3,700 compounds, 46% hits | AID 1716;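 active = thallium flux rate significantly above the same plate's solvent-only control wells, beyond their mean plus 3 SD; inconclusive = the two replicate wells gave conflicting results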
KCC2 ouabain: modulates human KCC2 on retest with ouabain | shares compounds with Cl transport mod | HEK293-KCC2, thallium flux FluoZin2 fluorescence; bidirectional: low = inhibitor, high = activator | raw Tl+ flux slope (below DMSO = inhibition, above = activation) at 10 µM | 3,700 compounds, 48% hits | AID 1717;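 active = thallium flux slope beyond 3 SD from same-plate DMSO control mean in most replicates, usually higher, sometimes lower; inconclusive = repeat tests gave conflicting results; inactive = no significant difference from controls in most replicates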;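 also: slope of initial-normalized fluorescence between seconds 10 and 20 after thallium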
HEK counter2: acts in parental HEK cells, second KCC2 counter-screen. AID 1718. 3,700 compounds, 33% hits. thallium flux slope at 10 µM. HEK293 parental, thallium flux FluoZin-2 fluorescence slope. shares compounds with Cl transport mod;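 active = thallium flux slope above the same plate's solvent-control mean plus 3 SD in both duplicate wells; inconclusive = duplicate wells that disagreed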;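 also: run without ouabain in cells lacking the KCC2 cotransporter; slope of fluorescence scaled to its starting value between 10 and 20 s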
The depositor's hits bear a star; u = inconclusive; x = not tested or not shown. Hits are enriched below; roughly 3.7% of the tested compounds scored in any of these assays.

SMILES | NPY Y2 blocker | NPY2 pot ag | Cl transport mod | Furin inhibitor | NPY1 pot ag | NPY-Y1 antag | KCC2 secondary | KCC2 bumet counter | KCC2 secondary2 | HEK293 Tl flux | KCC2 ouabain | HEK counter2
CC(/C=C1\SC(=S)N(C(C(=O)O)C(C)C)C1=O)=C\c1ccccc1 (stereo unspecified) | x | -11 | -3.3* | -10 | -21 | 3 | 0.0057 | 0.0047 | 0.025* | 0.0068 | u | 0.011
COc1ccc(-n2nnc3c(=O)n(CC(=O)N4CCCc5ccccc54)cnc32)cc1 | 1 | -10 | -1.1 | -13 | -3 | 4 | x | x | x | x | x | x
CC1=CN2C(=N)/C(=C/c3ccc(Sc4ccc(C)cc4)o3)C(=O)N=C2S1 | 2 | -9 | 16* | -19 | -1 | 6 | 0.0068 | 0.03* | u | 0.042* | 0.032* | 0.021*
COc1ccc(NC(=O)CCC2CCCCC2)cc1S(=O)(=O)N1CCCCC1 | 11 | 2 | -3.9* | -11 | 3 | 8 | 0.0074 | 0.0058 | 0.029 | 0.0066 | 0.019 | 0.0096
CCCCCn1c(CNC(=O)CCC)nc2ccccc21 | -1 | 0 | -4.6* | -35 | 10 | 8 | 0.006 | 0.0039 | 0.032 | 0.0069 | 0.018 | u
COc1ccc([N+](=O)[O-])cc1NCc1ccccc1 | 5 | -7 | -3.8* | -15 | 1 | 0 | 0.0066 | 0.0041 | 0.029 | 0.0053* | 0.014* | 0.0096
c1ccc(CC2CCN(C(c3cccs3)c3nnnn3C3CCCC3)CC2)cc1 (stereo unspecified) | 5 | 1 | x | -13 | 4 | -4 | x | x | x | x | x | x
COC(=O)c1ccc([C@@H]2C[C@H]3CN(Cc4cccnc4)C(=O)[C@]34CCCN24)cc1 | x | -13 | 0.71 | -18 | -4 | 4 | x | x | x | x | x | x
Cc1oc(-c2ccccc2)nc1C(=O)Nc1nccs1 | 5 | 0 | 7.7* | -9 | -3 | 2 | 0.01 | 0.016* | 0.032 | 0.0097* | 0.022 | 0.012*
CCC(C)(C(=O)NC1CCCCC1)N(Cc1ccco1)C(=O)CNC(=O)c1ccccc1 (stereo unspecified) | 4 | -2 | 0.0094 | -11 | 3 | 1 | x | x | x | x | x | x
COC(=O)c1ccc([C@H]2C=C(C(=O)O)O[C@@H](OCc3ccc(CO)cc3)C2)cc1 | x | x | -0.0072 | -31 | x | x | x | x | x | x | x | x
S=C(NCCc1ccccc1)NN=C1CCCCCC1 | x | -6 | 9.4* | -8 | -23 | 10 | 0.0076 | 0.016* | 0.035 | u | u | 0.012
Cc1cc(C(=O)NC(=S)Nc2ccccc2N2CCOCC2)ccc1[N+](=O)[O-] | 3 | 3 | 5.4* | -5 | -16 | 3 | 0.0091 | 0.01* | 0.03 | u | u | u
CCOc1ccccc1NC(=O)CSc1nccn1-c1ccccc1 | 4 | 8 | -4.8* | -20 | 12 | 4 | 0.017 | u | 0.025* | 0.0046* | 0.013* | 0.0071*
NC(=S)N1CCCc2ccccc21 | x | 0 | x | -16 | 7 | x | x | x | x | x | x | x
CCn1c(CCNC(=O)c2ccc(OC)cc2)nnc1SCC(=O)Nc1ccccc1F | x | 8 | -0.027 | -6 | 5 | -1 | x | x | x | x | x | x
Cn1c(CSc2nc3ccccc3s2)nc2ccccc21 | 7 | -18 | -4.4* | -25 | -14 | 9 | 0.0059 | 0.0049 | 0.024* | 0.007 | u | 0.01
COc1ccc(C(=O)CC(=O)c2ccccc2O)cc1OC | x | -1 | 7.1* | -12 | -5 | 6 | 0.0075 | 0.011* | 0.037 | 0.013* | 0.023 | 0.011
O=C(NNS(=O)(=O)c1ccc(Cl)cc1)c1cccc(S(=O)(=O)N2CCOCC2)c1 | x | -11 | 1.3 | -30 | 2 | x | x | x | x | x | x | x
N#Cc1ccccc1NC(=O)CSc1nnc(-c2ccncc2)o1 | x | -1 | 0.78 | -11 | 0 | 2 | x | x | x | x | x | x
COn1cnnc1-c1ccccc1 | 2 | -1 | x | -25 | 15 | -5 | 0.0065 | 0.0046 | 0.031 | 0.0076 | 0.018 | 0.01
CCN(CC)CCNC(=S)Nc1ccc2nc(N3CCCC3)cc(C)c2c1 | x | -7 | -0.65 | -9 | -24 | 11 | x | x | x | x | x | x
Cc1ccc(-c2ccc(SCC(=O)N3CCCc4ccccc43)nn2)cc1 | 5 | -9 | -2.3 | -8 | -14 | 7 | x | x | x | x | x | x
CN(c1ccc(OCC(=O)N2CCOCC2)cc1)S(=O)(=O)c1ccc(Cl)cc1 | x | -17 | -0.94 | -9 | -23 | 0 | x | x | x | x | x | x
CCOC(=O)N1CCN(C(=O)c2cc(COc3ccc4ncccc4c3)on2)CC1 | x | 17 | -0.71 | -21 | -1 | -4 | x | x | x | x | x | x
SMILES | NPY Y2 blocker | NPY2 pot ag | Cl transport mod | Furin inhibitor | NPY1 pot ag | NPY-Y1 antag | KCC2 secondary | KCC2 bumet counter | KCC2 secondary2 | HEK293 Tl flux | KCC2 ouabain | HEK counter2
O=C(/C=C/c1ccc(Br)cc1)NC(=S)N1CCOCC1 | x | -1 | 8.7* | -29 | 13 | 4 | 0.008 | 0.024* | 0.037 | 0.017* | 0.031* | 0.019*
COc1ccc(C(CNC(=O)c2ccccc2SC)N(C)C)cc1 (stereo unspecified) | x | 2 | 0.69 | -25 | -2 | 4 | x | x | x | x | x | x
CC1(C)CC1C(=O)Nc1ccc([N+](=O)[O-])cc1Br (stereo unspecified) | 4 | -16 | 0.89 | -3 | -14 | 4 | x | x | x | x | x | x
O=c1c2sccc2[nH]c(=S)n1Cc1ccccc1 | 3 | 9 | 68* | -14 | -23 | 2 | 0.0088 | 0.11* | 0.084* | 0.086* | 0.094* | 0.079*
CC1CCN(c2oc(Cc3cccc4ccccc34)nc2C#N)CC1 | 5 | -7 | x | -8 | -25 | 4 | x | x | x | x | x | x
Cc1sc(-n2c(C)cc(/C=C3\SC(=S)NC3=O)c2C)c(C#N)c1C | 3 | -7 | 9* | -4 | 21 | -2 | 0.0063 | 0.016* | 0.031 | 0.016* | u | u
CCCC(=O)Nc1cc(S(=O)(=O)N(CC)CC)ccc1Cl | -1 | -4 | 0.81 | -24 | -12 | -2 | x | x | x | x | x | x
COc1ccccc1C(=O)NNC(=O)c1ccccc1F | 1 | 1 | -0.16 | -25 | -12 | -1 | x | x | x | x | x | x
